Measured values of several laboratories.
Compare with care: the assays were run in different laboratories.
Target: Tyrosine-protein kinase receptor TYRO3 (TYRO3, Homo sapiens, UniProt Q06418)

CC(C)c1ccc(NC(=O)c2cccs2)c(-c2nc3ccccc3[nH]c2=O)c1 — activity vs control (enzyme activity, inhibitor; 1 µM): 103%
C=CC(=O)Nc1cc(Nc2nccc(Nc3cc(Cl)c(F)cc3C(C)(C)O)n2)c(OC)cc1N1CC[C@@H](N(C)C)C1 — inhibition (enzyme activity, inhibitor; 1 µM): 5%
Cc1c(C(=O)O)cc(-c2ccc(C3CCNCC3)cc2)c2ccc(-c3ccc(C(F)(F)F)cc3)cc12 — remaining binding (cell-free assay, competition with immobilised ligand; 1 µM): 100%
Cc1ccc(C(=O)Nc2ccc(CN3CCN(C)CC3)c(C(F)(F)F)c2)cc1C#Cc1cnc2cccnn12 — remaining signal (cell-free assay; 23.5 nM): 73%
Nc1ncnc2occ(-c3ccc(NC(=O)Nc4cc(C(F)(F)F)ccc4F)cc3)c12 — remaining signal (cell-free assay; 20 µM): 2%
CC(C)(C)c1nc(-c2cccc(NS(=O)(=O)c3c(F)cccc3F)c2F)c(-c2ccnc(N)n2)s1 — remaining activity (enzyme activity, inhibitor, radiometric; 1 µM): 90%
COCCOc1nc(-c2ccc(Cl)nc2)nc2c1CN(C(=O)c1ncn3ccccc13)CC2 — remaining binding (cell-free assay, competition with immobilised ligand; 0.1 µM): 100%
CN1CCC2(CC1)NC(=O)c1c(c3ccc(Cl)c(Cl)c3n1C)C2C#N (racemic) — ΔTm (thermal stability, DSF; 10 µM): 0.7 °C
O=C1Nc2ccc(Cl)cc2C1=Cc1cc(Cl)c(O)c(Cl)c1 — remaining signal (cell-free assay; 0.5 µM): 94.9%
Cc1c[nH]c2nccc(Oc3c(F)cc(Nc4cc(Cl)nc(N)n4)cc3F)c12 — remaining binding (cell-free assay, competition with immobilised ligand; 0.1 µM): 100%
Cc1cnc(NC2CCOCC2)nc1-n1cnc(C(=O)NC(CN)c2cc(F)cc(Cl)c2)c1 (centres unmarked) — remaining activity (enzyme activity, inhibitor, radiometric; 1 µM): 118%
C[C@@]1(Cc2ccc(C#N)cc2)C(=O)N(c2cc(Cl)cc(Cl)c2)c2ncc(C(=O)NC3(c4nc(C5CCC5)no4)CC3)n21 — remaining binding (cell-free assay, competition with immobilised ligand; 1 µM): 100%
O=C(Nc1cnn(-c2csc(C(=O)NC3COC3)c2)c1)Nc1ccccc1Cl — remaining activity (enzyme activity, inhibitor; 5 µM): 75.4%
CCS(=O)(=O)c1cc2cc(C[C@@](O)(CC(C)(C)c3ccc(F)cc3C(N)=O)C(F)(F)F)[nH]c2cn1 — remaining binding (cell-free assay, competition with immobilised ligand; 1 µM): 92%
CN1CC(Oc2cnc(C#N)cc2-c2ccn3nc(NC(=O)C4CC4)cc3c2)C1 — inhibition (enzyme activity, inhibitor; 1 µM): -2%
Cc1sc(C(=O)NC2COC2)cc1-n1cc(NC(=O)Nc2c(F)cccc2Cl)cn1 — remaining activity (enzyme activity, inhibitor; 10 µM): 98.8%
Cn1c2c(c3ccccc31)C(C#N)C(C)(C)NC2=O (centres unmarked) — ΔTm (thermal stability, DSF; 10 µM): -0.1 °C
Cc1ccc(Nc2nccc(N(C)c3ccc4c(C)n(C)nc4c3)n2)cc1S(N)(=O)=O — inhibition (cell-free assay; 10 µM): 55%
CNC(=O)c1cc(Oc2ccc(NC(=O)Nc3ccc(Cl)c(C(F)(F)F)c3)cc2)ccn1 — remaining signal (cell-free assay; 0.5 µM): 91.7%
CNC(=O)c1cc2c(Oc3ccc(NC(=O)C4(C(=O)Nc5ccc(F)cc5)CC4)cc3)ccnc2cc1OC — inhibition (enzyme activity, inhibitor, radiometric; 1 µM): 100%
CCN(CC)CCNC(=O)c1c(C)[nH]c(/C=C2\C(=O)Nc3ccc(F)cc32)c1C — inhibition (cell-free assay; 10 µM): 95%
COc1cc2ncnc(Nc3ccc(Oc4ccccc4)c(C)c3C)c2cc1OC — inhibition (enzyme activity, inhibitor; 1 µM): 25%
Cc1nc(N2CC[C@@H](O)C2)ncc1-c1cc(C(F)(F)F)cc2[nH]ncc12 — remaining binding (cell-free assay, competition with immobilised ligand; 1 µM): 66%
Cn1c2c(Cl)c(Cl)ccc2c2cn[nH]c(=O)c21 — ΔTm (thermal stability, DSF; 10 µM): 1 °C
N#CCCc1ccc2c(c1)-c1[nH]c3ccc([N+](=O)[O-])cc3c1CC(=O)N2 — remaining signal (cell-free assay; 0.5 µM): 94.8%
O=C(O)c1cc(-c2ccc(C3CCNCC3)cc2)c2ccc(-c3ccc(C(F)(F)F)cc3)cc2c1 — remaining binding (cell-free assay, competition with immobilised ligand; 1 µM): 100%
CCCOc1ccc(OC)c(F)c1C(=O)c1ccc(C(=O)N[C@@H]2CNC[C@H]2NC(=O)c2ccc3[nH]ncc3c2)cc1 — remaining activity (enzyme activity, inhibitor; 10 µM): 51%
CCCOc1ccc([C@H]2[C@H](C(=O)O)[C@@H](c3ccc4c(c3)OCO4)CN2CC(=O)Nc2c(CC)cccc2CC)cc1 — remaining binding (cell-free assay, competition with immobilised ligand; 1 µM): 100%
Cn1c2c(c3ccc(Cl)c(Cl)c31)C(C#N)C(C)(C)NC2=O (centres unmarked) — ΔTm (thermal stability, DSF; 10 µM): 0.5 °C
